The text below walks through data of ChEMBL document CHEMBL1165947, “Synthesis and antitumor activity of 2,5-bis(3'-indolyl)-furans and 3,5-bis(3'-indolyl)-isoxazoles, nortopsentin analogues” (Bioorg Med Chem, 2010).

Assay type in all cases: functional, cell-based
One experiment has as its system P388. Kind of experiment: Cytotoxicity against mouse P388 cells.
The nature of experiment [1]: Cytotoxicity against human 1657L cells after 4 days by modified propidium iodide staining-based fluorescence assay. The settings on record: 96 h. Summed up: (§1)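 Cells cultured in RPMI 1640 with 10% fetal calf serum and 0.1 mg/mL gentamicin at 37 °C, 5% CO2. Cells from exponential cultures were trypsinized and plated at 4.000-20.000 cells/well by line. After 24 h recovery, compounds were added at five log-spaced concentrations (highest 100 μg/mL) for 4 days. Proliferation was read as DNA content with aqueous propidium iodide (7 μg/ml), fluorescence ex 530/em 620 nm. Points were run in triplicate.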

The subject of a further experiment is T-24. Description: Cytotoxicity against human T24 cells after 4 days by modified propidium iodide staining-based fluorescence assay. The note with it: T-24, 96 h. In short, it runs like this: as §1
The nature of experiment [2]: Cytotoxicity against human LXFA 526L cells after 4 days by modified propidium iodide staining-based fluorescence assay. The note with it: 96 h. Summed up:
as §1

A short description of experiment [3]: Cytotoxicity against human MEXF 462NL cells after 4 days by modified propidium iodide staining-based fluorescence assay. The settings on record: 96 h. Summed up:
as §1

Experiment [4] is described as follows: Cytotoxicity against human RXF 486L cells after 4 days by modified propidium iodide staining-based fluorescence assay. The settings on record: 96 h. Summed up: as §1
The subject of the next experiment is A549. Kind of experiment: Cytotoxicity against human A549 cells after 4 days by modified propidium iodide staining-based fluorescence assay. The note with it: A549, 96 h. Summed up: as §1
Another experiment has as its system DU-145. Description: Cytotoxicity against human DU145 cells after 4 days by modified propidium iodide staining-based fluorescence assay. The settings on record: DU-145, 96 h. In short, it runs like this: as §1
Experiment [5] in a line: Cytotoxicity against human UXF 1138L cells after 4 days by modified propidium iodide staining-based fluorescence assay. The note with it: 96 h. Summed up:
as §1

The next experiment relates to PANC-1. Kind of experiment: Cytotoxicity against human PANC1 cells after 4 days by modified propidium iodide staining-based fluorescence assay. The note with it: PANC-1, 96 h. In short, it runs like this: as §1
Experiment [6] can be described thus: Cytotoxicity against human LXFA 289L cells after 4 days by modified propidium iodide staining-based fluorescence assay. The settings on record: 96 h. In short, it runs like this: as §1
The test system of another experiment is LNCaP. Kind of experiment: Cytotoxicity against human LNCAP cells after 4 days by modified propidium iodide staining-based fluorescence assay. The note with it: 96 h. In short, it runs like this:
as §1

The test system of a further experiment is NCI-H460. Description: Cytotoxicity against human H460 cells after 4 days by modified propidium iodide staining-based fluorescence assay. The settings on record: NCI-H460, 96 h. Summed up: as §1
Experiment [7] can be described thus: Cytotoxicity against human 1781L cells after 4 days by modified propidium iodide staining-based fluorescence assay. The settings on record: 96 h. Summed up:
as §1

Experiment [8] can be described thus: Cytotoxicity against human 1752L cells after 4 days by modified propidium iodide staining-based fluorescence assay. The settings on record: 96 h. In short, it runs like this: as §1
A further experiment has as its system HT-29. Kind of experiment: Cytotoxicity against human HT-29 cells after 4 days by modified propidium iodide staining-based fluorescence assay. The settings on record: HT-29, 96 h. In short, it runs like this:
as §1

Experiment [9] in a line: Cytotoxicity against human LXFL 1121L cells after 4 days by modified propidium iodide staining-based fluorescence assay. The note with it: 96 h. In short, it runs like this:
as §1

Experiment [10] in a line: Cytotoxicity against human MAXF 401NL cells after 4 days by modified propidium iodide staining-based fluorescence assay. The settings on record: 96 h. Summed up:
as §1

In a further experiment the test system is MCF7. Kind of experiment: Cytotoxicity against human MCF7 cells after 4 days by modified propidium iodide staining-based fluorescence assay. The settings on record: MCF7, 96 h. In short, it runs like this: as §1
Experiment [11] in a line: Cytotoxicity against human LXFA 629L cells after 4 days by modified propidium iodide staining-based fluorescence assay. The note with it: 96 h. Summed up: as §1
A further experiment deals with CWR22R. Kind of experiment: Cytotoxicity against human 22Rv1 cells after 4 days by modified propidium iodide staining-based fluorescence assay. The settings on record: 22Rv1, 96 h. In short, it runs like this: as §1
Another experiment has as its system OVCAR-3. Description: Cytotoxicity against human OVCAR-3 cells after 4 days by modified propidium iodide staining-based fluorescence assay. The note with it: OVCAR-3, 96 h. Summed up:
as §1

Experiment [12] is described as follows: Cytotoxicity against human GXF251L cells after 4 days by modified propidium iodide staining-based fluorescence assay. The note with it: GXF 251L, 96 h. Summed up:
as §1

Experiment [13] is described as follows: Cytotoxicity against human BXF 1218L cells after 4 days by modified propidium iodide staining-based fluorescence assay. The settings on record: 96 h. Summed up:
as §1

Experiment [14] is described as follows: Cytotoxicity against human 899L cells after 4 days by modified propidium iodide staining-based fluorescence assay. The note with it: 96 h. Summed up:
as §1

The test system of the next experiment is HCT-116. Kind of experiment: Cytotoxicity against human HCT116 cells after 4 days by modified propidium iodide staining-based fluorescence assay. The settings on record: HCT-116, 96 h. In short, it runs like this:
as §1

A short description of experiment [15]: Cytotoxicity against human MEXF 276L cells after 4 days by modified propidium iodide staining-based fluorescence assay. The note with it: MEXF276L, 96 h. Summed up: as §1
Experiment [16] is described as follows: Cytotoxicity against human PC3M cells after 4 days by modified propidium iodide staining-based fluorescence assay. The settings on record: PC-3M, 96 h. In short, it runs like this:
as §1

The test system of a further experiment is SF-268. Description: Cytotoxicity against human SF268 cells after 4 days by modified propidium iodide staining-based fluorescence assay. The note with it: SF-268, 96 h. Summed up: as §1
The nature of experiment [17]: Cytotoxicity against human MEXF 520L cells after 4 days by modified propidium iodide staining-based fluorescence assay. The note with it: 96 h. Summed up:
as §1

pIC50: −log10 of the molar value. In brackets after ≈: the same amount, converted by molar mass.

In general, pIC50 refers to the negative decadic logarithm of the IC50, by convention in mol/L. A lower pIC50 goes with a high IC50. In general, IC50 refers to the point on the concentration scale where inhibition reaches its midpoint.

Compound `Brc1ccc2c(-c3nc(-c4c[nH]c5ccccc45)c[nH]3)c[nH]c2c1` [NORTOPSENTIN B] gave a pIC50 in the experiment on P388 of 5.35.
Consider `Cn1cc(-c2cc(-c3cn(C)c4ccccc34)on2)c2ccccc21`, for which the IC50 in [1] came out at 29.9 µg/mL (≈ 91.3 µM); in the experiment on T-24, 40.6 µg/mL (≈ 124 µM); in [2], 11.5 µg/mL (≈ 35.1 µM); in experiment [3], 37.8 µg/mL (≈ 115 µM); in [4] it was 29.3 µg/mL (≈ 89.5 µM); in the experiment with A549, 5.1 µg/mL (≈ 15.6 µM). The IC50 in the experiment with DU-145 came out at 18.3 µg/mL (≈ 55.9 µM); in [5], 4.8 µg/mL (≈ 14.7 µM); with PANC-1 it was 8.8 µg/mL (≈ 26.9 µM); in experiment [6], 18.7 µg/mL (≈ 57.1 µM); in the experiment with LNCaP, 11.5 µg/mL (≈ 35.1 µM); in the experiment on NCI-H460, 18.4 µg/mL (≈ 56.2 µM). Moreover, the 50% inhibitory concentration (IC50) in [7] worked out at 38.7 µg/mL (≈ 118 µM); in [8], 24.2 µg/mL (≈ 73.9 µM); in the experiment with HT-29, 32.7 µg/mL (≈ 99.9 µM); in experiment [9], 21 µg/mL (≈ 64.1 µM); in experiment [10], 28.8 µg/mL (≈ 88 µM); with MCF7 it was 21.5 µg/mL (≈ 65.7 µM). Further, the IC50 in experiment [11] was 4.2 µg/mL (≈ 12.8 µM); in the experiment on CWR22R, 14.1 µg/mL (≈ 43.1 µM); in the experiment on OVCAR-3, 11.1 µg/mL (≈ 33.9 µM); in [12] it was 7.2 µg/mL (≈ 22 µM); in experiment [13], 20 µg/mL (≈ 61.1 µM); in [14], 14.9 µg/mL (≈ 45.5 µM). The IC50 in the experiment with HCT-116 came out at 29.5 µg/mL (≈ 90.1 µM); in [15] it was 13.3 µg/mL (≈ 40.6 µM); in experiment [16] it was 28.1 µg/mL (≈ 85.8 µM); in the experiment on SF-268, 24.6 µg/mL (≈ 75.1 µM); in experiment [17] it was 24.1 µg/mL (≈ 73.6 µM).
For the compound `Brc1ccc2c(-c3c[nH]c(-c4c[nH]c5ccccc45)n3)c[nH]c2c1` [NORTOPSENTIN C], the pIC50 in the experiment on P388 was 5.35.
Take `Cn1c(-c2cn(C)c3cc(Br)ccc23)cnc1-c1cn(C)c2ccccc12`: in the experiment on P388, the pIC50 was 6.10.
